Measured values taken from article PMC5679024 (ACS chemical neuroscience, 2017).
Each block holds one molecule with its values, some of them ahead of it. Non-standard residues stand in square brackets, D forms with d. Residues, ends and D or L forms follow the SMILES beside them.

B1: mMC3R with C-terminal NanoLuc or HaloTag (NanoBRET constructs) (receptor, mouse, UniProt P33033 1-323, looked up)
chain: MNSSCCLSSVSPMLPNLSEHPAAPPASNRSGSGFCEQVFIKPEVFLALGIVSLMENILVILAVVRNGNLHSPMYFFLCSLAAADMLVSLSNSLETIMIAVINSDSLTLEDQFIQHMDNIFDSMICISLVASICNLLAIAIDRYVTIFYALRYHSIMTVRKALTLIGVIWVCCGICGVMFIIYSESKMVIVCLITMFFAMVLLMGTLYIHMFLFARLHVQRIAVLPPAGVVAPQQHSCMKGAVTITILLGVFIFCWAPFFLHLVLIITCPTNPYCICYTAHFNTYLVLIMCNSVIDPLIYAFRSLELRNTFKEILCGCNSMNLG
B2: mMC4R with C-terminal NanoLuc or HaloTag (NanoBRET constructs) (receptor, mouse, UniProt P56450 1-332, looked up)
chain: MNSTHHHGMYTSLHLWNRSSYGLHGNASESLGKGHPDGGCYEQLFVSPEVFVTLGVISLLENILVIVAIAKNKNLHSPMYFFICSLAVADMLVSVSNGSETIVITLLNSTDTDAQSFTVNIDNVIDSVICSSLLASICSLLSIAVDRYFTIFYALQYHNIMTVRRVGIIISCIWAACTVSGVLFIIYSDSSAVIICLISMFFTMLVLMASLYVHMFLMARLHIKRIAVLPGTGTIRQGTNMKGAITLTILIGVFVVCWAPFFLHLLFYISCPQNPYCVCFMSHFNLYLILIMCNAVIDPLIYALRSQELRKTFKEIICFYPLGGICELSSRY

Legend:
male mice = test: ICV fasting-refeeding paradigm, energy homeostasis in TSE metabolic cages; type: in vivo, mouse; details: 5 nmol ICV
Summary of the method: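 Cannula-validated male mice were acclimated for one week in sealed TSE metabolic home cages (12 h light/dark, 23–25 °C) and tested in a cross-over design. Food was removed at lights out for a 22 h fast. At t=0, 2 h before lights out, mice received 5 nmol test compound or saline ICV and food was returned. Mice were watched visually for ≥2 h after dosing.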

[1] = In vitro mouse serum stability assay; type: in vitro ADME; details: for half-life / remaining at 0.5 h: serum
[2] = target: mouse melanocortin 3 receptor, mMC3R-Flag, stably expressed on HEK293 cells (mouse) (UniProt P33033)
[3] = target: mouse melanocortin 4 receptor, wildtype mMC4R, stably expressed on HEK293 cells (mouse) (UniProt P56450)
FRET or BRET = target: the molecule itself; test: FRET or BRET
[4] = target: B1; test: FRET or BRET

ambulatory activity (male mice; fasting-refeeding): No significant effects
remaining at 72 h, 10 µM ([1]; mouse serum): 12%
half-life [1]: 1010 min
Molecule: CC(=O)N[C@@H](Cc1cnc[nH]1)C(=O)N[C@H](Cc1ccccc1)C(=O)N[C@@H](CCCN=C(N)N)C(=O)N[C@@H](Cc1c[nH]c2ccccc12)C(N)=O [CJL-1-14, Ac-His-DPhe-Arg-Trp-NH2]
adverse reactions, visual monitoring (male mice; at least 2 hours post treatment): no adverse reactions

half-life [1]: 6 min
remaining at 0.5 h [1]: ≤ 2%
Molecule: CC(=O)N[C@@H](Cc1cnc[nH]1)C(=O)N[C@H](Cc1ccccc1)C(=O)N[C@@H](CCCNC(=N)N)C(=O)N[C@@H](Cc1c[nH]c2ccccc12)C(=O)N1CCC[C@H]1C(=O)NCC(=O)N1CCC[C@H]1C(=O)NCC(=O)N1CCC[C@H]1C(=O)NCC(=O)N1CCC[C@H]1C(=O)NCC(=O)N1CCC[C@H]1C(=O)NCC(=O)N1CCC[C@H]1C(=O)NCC(=O)N[C@@H](Cc1cnc[nH]1)C(=O)N[C@H](Cc1ccccc1)C(=O)N[C@@H](CCCNC(=N)N)C(=O)N[C@@H](Cc1c[nH]c2ccccc12)C(N)=O [CJL-1-31, Ac-His-DPhe-Arg-Trp-(Pro-Gly)6-His-DPhe-Arg-Trp-NH2] (Ac-H[dF]RWPGPGPGPGPGPGH[dF]RW-NH2)

half-life [1]: 6 min
remaining at 0.5 h [1]: ≤ 2%
Molecule: N=C(N)NCCC[C@H](NC(=O)[C@@H](Cc1ccccc1)NC(=O)[C@H](Cc1cnc[nH]1)NC(=O)CNC(=O)[C@@H]1CCCN1C(=O)CNC(=O)[C@@H]1CCCN1C(=O)CNC(=O)[C@@H]1CCCN1C(=O)CNC(=O)[C@@H]1CCCN1C(=O)CNC(=O)[C@@H]1CCCN1C(=O)CNC(=O)[C@@H]1CCCN1)C(=O)N[C@@H](Cc1c[nH]c2ccccc12)C(N)=O [CJL-1-41, (Pro-Gly)6-His-DPhe-Arg-Trp-NH2] (H-PGPGPGPGPGPGH[dF]RW-NH2)

half-life [1]: 6 min
remaining at 0.5 h [1]: ≤ 2%
Molecule: CC(=O)N[C@@H](Cc1cnc[nH]1)C(=O)N[C@H](Cc1ccccc1)C(=O)N[C@@H](CCCNC(=N)N)C(=O)N[C@@H](Cc1c[nH]c2ccccc12)C(=O)N1CCC[C@H]1C(=O)NCC(=O)N1CCC[C@H]1C(=O)NCC(=O)N1CCC[C@H]1C(=O)NCC(=O)N1CCC[C@H]1C(=O)NCC(=O)N1CCC[C@H]1C(=O)NCC(=O)N1CCC[C@H]1C(=O)NCC(N)=O [CJL-5-35-1, Ac-His-DPhe-Arg-Trp-(Pro-Gly)6-NH2] (Ac-H[dF]RWPGPGPGPGPGPG-NH2)

Agonist cAMP Based Alpha Screen Results EC50 (nM), stable mMC3R cells [2]: 0.21 nM
Agonist cAMP Based Alpha Screen Results EC50 (nM), stable mMC4R cells [3]: 3.1 nM
Molecule: α-MSH (peptide)

Molecule: B1
BRET ratio (FRET or BRET): 90 mBU

Molecule: B2
BRET ratio [4]: 150 mBU
BRET ratio (FRET or BRET): 100 mBU
